Laboratory results published in ChEMBL document CHEMBL5154945, “Discovery and Optimization of Pyrrolopyrimidine Derivatives as Selective Disruptors of the Perinucleolar Compartment, a Marker of Tumor Progression toward Metastasis” (J Med Chem, 2022).

What was measured:
COLO 205 = experiment: Anticancer activity against human COLO 205 cells assessed as cell growth inhibition; format: functional, cell-based; conditions: dose 1-100 µM, DDE = dose-dependent effect
SW-620 = experiment: Anticancer activity against human SW-620 cells assessed as cell growth inhibition; format: functional, cell-based; conditions: dose 1-100 µM, DDE = dose-dependent effect
HT-29 = experiment: Anticancer activity against human HT-29 cells assessed as cell growth inhibition; format: functional, cell-based; conditions: dose 1-100 µM, DDE = dose-dependent effect
OVCAR-3 = experiment: Anticancer activity against human OVCAR-3 cells assessed as cell growth inhibition; format: functional, cell-based; conditions: dose 1-100 µM, DDE = dose-dependent effect
OVCAR-5 = experiment: Anticancer activity against human OVCAR-5 cells assessed as cell growth inhibition; format: functional, cell-based; conditions: dose 1-100 µM, DDE = dose-dependent effect
PC-3M [1] = experiment: Antiproliferative activity against human PC-3M cells expressing PTB/GFP fusion protein assessed as reduction of nucleolar volume at 1 to 30 uM measured after 24 hrs by Nucleolar-id Green Detection based confocal microscopic analysis; format: functional, cell-based; conditions: dose 1-30 µM, DDE = dose-dependent effect
Outline: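 PC-3M cells grown in RPMI 1640 with 10% FBS and penicillin/streptomycin, trypsinized at 70% confluence, and seeded at 2×10^5 cells/mL overnight at 37 °C, 5% CO₂. Medium replaced with compound or 1% DMSO for 24 h. Nucleoli stained with Nucleolar-ID Green and nuclei with Hoechst 33342, then imaged by confocal microscopy. Bright green objects in three images per condition normalized to nuclei count; vehicle set to 100.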

NCI-H226 = experiment: Anticancer activity against human NCI-H226 cells assessed as cell growth inhibition; format: functional, cell-based; conditions: dose 1-100 µM, DDE = dose-dependent effect
SN12C = experiment: Anticancer activity against human SN12C cells assessed as cell growth inhibition; format: functional, cell-based; conditions: dose 1-100 µM, DDE = dose-dependent effect
EKVX = experiment: Anticancer activity against human EKVX cells assessed as cell growth inhibition; format: functional, cell-based; conditions: dose 1-100 µM, DDE = dose-dependent effect
DU-145 = experiment: Anticancer activity against human DU-145 cells assessed as cell growth inhibition; format: functional, cell-based; conditions: dose 1-100 µM, DDE = dose-dependent effect
PC-3M [2] = experiment: Cytotoxicity against human PC-3M cells expressing PTB/GFP fusion protein assessed as reduction in ATP level at 20 uM and measured after 24 to 48 hrs by ATPlite luminescence assay; format: toxicity, cell-based; conditions: time 24-48 hrs
SK-OV-3 = experiment: Anticancer activity against human SK-OV-3 cells assessed as cell growth inhibition; format: functional, cell-based; conditions: dose 1-100 µM, DDE = dose-dependent effect
KM12 = experiment: Anticancer activity against human KM12 cells assessed as cell growth inhibition; format: functional, cell-based; conditions: dose 1-100 µM, DDE = dose-dependent effect
ACHN = experiment: Anticancer activity against human ACHN cells assessed as cell growth inhibition; format: functional, cell-based; conditions: dose 1-100 µM, DDE = dose-dependent effect
MCF7 = experiment: Anticancer activity against human MCF7 cells assessed as cell growth inhibition; format: functional, cell-based; conditions: dose 1-100 µM, DDE = dose-dependent effect
HOP-62 = experiment: Anticancer activity against human HOP-62 cells assessed as cell growth inhibition; format: functional, cell-based; conditions: dose 1-100 µM, DDE = dose-dependent effect
U-251 = experiment: Anticancer activity against human U-251 cells assessed as cell growth inhibition; format: functional, cell-based; conditions: dose 1-100 µM, DDE = dose-dependent effect
MDA-MB-468 = experiment: Anticancer activity against human MDA-MB-468 cells assessed as cell growth inhibition; format: functional, cell-based; conditions: dose 1-100 µM, DDE = dose-dependent effect
PC-3 = experiment: Anticancer activity against human PC-3 cells assessed as cell growth inhibition; format: functional, cell-based; conditions: dose 1-100 µM, DDE = dose-dependent effect
PC-3M [3] = experiment: Antiproliferative activity against human PC-3M cells expressing PTB/GFP fusion protein assessed as cell growth inhibition at < 100 nM and measured every four hrs for 130 hrs by IncuCyte zoom live cell analysis; format: functional, cell-based; conditions: DDE = dose-dependent effect
Outline: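 PC3M cells stably expressing GFP-PTB, grown in DMEM with 10% FBS and 1% penicillin/streptomycin, seeded at 1.25×10^4 cells/ml in 384-well plates and left overnight at 37 °C, 5% CO2. Compound added in DMEM to give 11 final concentrations from 10 nM to 20 μM. Brightfield images were taken every 4 h for about 130 h and scored as percent confluence.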

UACC-62 = experiment: Anticancer activity against human UACC-62 cells assessed as cell growth inhibition; format: functional, cell-based; conditions: dose 1-100 µM, DDE = dose-dependent effect
OVCAR-4 = experiment: Anticancer activity against human OVCAR-4 cells assessed as cell growth inhibition; format: functional, cell-based; conditions: dose 1-100 µM, DDE = dose-dependent effect
HCT-116 = experiment: Anticancer activity against human HCT-116 cells assessed as cell growth inhibition; format: functional, cell-based; conditions: dose 1-100 µM, DDE = dose-dependent effect
Hs-578T = experiment: Anticancer activity against human Hs-578T cells assessed as cell growth inhibition; format: functional, cell-based; conditions: dose 1-100 µM, DDE = dose-dependent effect
MDA-MB-435 = experiment: Anticancer activity against human MDA-MB-435 cells assessed as cell growth inhibition; format: functional, cell-based; conditions: dose 1-100 µM, DDE = dose-dependent effect
RPMI-8226 = experiment: Anticancer activity against human RPMI-8226 cells assessed as cell growth inhibition; format: functional, cell-based; conditions: dose 1-100 µM, DDE = dose-dependent effect
MDA-MB-231 = experiment: Anticancer activity against human MDA-MB-231 cells assessed as cell growth inhibition; format: functional, cell-based; conditions: dose 1-100 µM, DDE = dose-dependent effect
OVCAR-8 = experiment: Anticancer activity against human OVCAR-8 cells assessed as cell growth inhibition; format: functional, cell-based; conditions: dose 1-100 µM, DDE = dose-dependent effect
M14 = experiment: Anticancer activity against human M14 cells assessed as cell growth inhibition; format: functional, cell-based; conditions: dose 1-100 µM, DDE = dose-dependent effect
SNB-19 = experiment: Anticancer activity against human SNB-19 cells assessed as cell growth inhibition; format: functional, cell-based; conditions: dose 1-100 µM, DDE = dose-dependent effect
TK-10 = experiment: Anticancer activity against human TK-10 cells assessed as cell growth inhibition; format: functional, cell-based; conditions: dose 1-100 µM, DDE = dose-dependent effect

## N=c1c2c(-c3ccccc3)c(-c3ccccc3)n(Cc3ccccc3)c2ncn1CCCO
COLO 205
  Activity: Dde
SW-620
  Activity: Dde
HT-29
  Activity: Dde
OVCAR-3
  Activity: Dde
OVCAR-5
  Activity: Dde
PC-3M [1]
  Activity: Dde
NCI-H226
  Activity: Dde
SN12C
  Activity: Dde
EKVX
  Activity: Dde
DU-145
  Activity: Dde
PC-3M [2]
  Activity: Toxic
SK-OV-3
  Activity: Dde
KM12
  Activity: Dde
ACHN
  Activity: Dde
MCF7
  Activity: Dde
HOP-62
  Activity: Dde
U-251
  Activity: Dde
MDA-MB-468
  Activity: Dde
PC-3
  Activity: Dde
PC-3M [3]
  Activity: Dde
UACC-62
  Activity: Dde
OVCAR-4
  Activity: Dde
HCT-116
  Activity: Dde
Hs-578T
  Activity: Dde
MDA-MB-435
  Activity: Dde
RPMI-8226
  Activity: Dde
MDA-MB-231
  Activity: Dde
OVCAR-8
  Activity: Dde
M14
  Activity: Dde
SNB-19
  Activity: Dde
TK-10
  Activity: Dde
